Among the data in ChEMBL document CHEMBL1123918, “Thromboxane synthetase inhibitors and antihypertensive agents. 4. N-[(1H-imidazol-1-yl)alkyl] derivatives of quinazoline-2,4(1H,3H)-diones, quinazolin-4(3H)-ones, and 1,2,3-benzotriazin-4(3H)-ones” (J Med Chem, 1987) are IC50, Activity and inhibition in vivo values, retold here.

For assay [1], the target named is T1, Thromboxane-A synthase (Rattus norvegicus, UniProt P49430).
T1 sequence (P49430 whole entry): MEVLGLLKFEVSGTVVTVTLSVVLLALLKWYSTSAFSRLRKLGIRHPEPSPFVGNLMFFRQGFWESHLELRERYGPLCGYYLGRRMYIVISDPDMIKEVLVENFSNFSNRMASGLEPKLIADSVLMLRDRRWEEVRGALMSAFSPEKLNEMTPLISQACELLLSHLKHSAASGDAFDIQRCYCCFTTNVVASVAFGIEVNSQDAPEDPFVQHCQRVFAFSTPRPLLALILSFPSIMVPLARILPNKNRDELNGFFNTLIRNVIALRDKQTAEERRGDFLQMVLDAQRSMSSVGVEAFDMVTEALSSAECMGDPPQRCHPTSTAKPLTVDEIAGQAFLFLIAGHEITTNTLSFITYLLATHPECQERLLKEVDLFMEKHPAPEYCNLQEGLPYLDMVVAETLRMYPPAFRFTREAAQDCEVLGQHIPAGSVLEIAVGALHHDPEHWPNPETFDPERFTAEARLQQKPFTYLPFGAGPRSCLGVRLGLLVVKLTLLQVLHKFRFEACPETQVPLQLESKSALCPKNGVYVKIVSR
As to the kind of experiment: Tested for inhibition of thromboxane synthetase from spontaneously hypertensive rats. The method, boiled down: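 Washed SHR platelets in oxygenated Krebs phosphate buffer pH 7.4 (4.5-6.0 X 10^4 platelets/µL) incubated with vehicle or drug 10 min at 37 °C; stopped with ice and citric acid. TXB2 measured by direct RIA. Percent inhibition is relative to vehicle controls after background subtraction. IC50 is read from a plot of inhibition vs log concentration.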

Assay [2] deals with T2, Thromboxane-A synthase (Rattus norvegicus) (UniProt P49430).
T2 sequence (whole entry): T1 sequence (P49430 whole entry)
Nature of the assay: Tested for antihypertensive activity in spontaneously hypertensive rats at 100 mg/kg peroral dosage for 2 days; I is inactive. It is filed as functional, organism-based. Also noted: dose 100 mg/kg. The method, boiled down:
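Male 16-week-old Okamoto SHR (mean arterial pressure about 170 mmHg) gavaged with compound suspended in 2% preboiled starch (50 mg/mL) at 100 mg/kg or less, with 0.9% NaCl load 25 mL/kg; identical second dose without saline 24 h later. Mean arterial pressure measured 28 h after first dose; one to three rats per compound.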

Assay [3] relates to Oryctolagus cuniculus. Nature of the assay: Tested for inhibition of thromboxane formation in rabbit platelets at 2 hr by administration of 0.1 mg/kg intravenous bolus dose. It is filed as functional. Summed up: (§1)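 Rabbits given compound in 0.9% sterile saline IV, as a bolus or by infusion pump. Blood drawn 5 min predose and at 0.5, 1, 2 and 3 h, then clotted 2 h at 37 °C and held 2 h on ice. Serum mixed with indomethacin, stored at -20 °C, and diluted in pH 7.4 phosphate buffer. TXB2 measured by direct RIA.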

The subject of assay [4] is Oryctolagus cuniculus. Nature of the assay: Tested for inhibition of thromboxane formation in rabbit platelets at 3 hr by administration of 0.1 mg/kg intravenous bolus dose. In kind it is functional. Summed up:
as §1

The test system of assay [5] is Oryctolagus cuniculus. As to the kind of experiment: Tested for inhibition of thromboxane formation in rabbit platelets at 3 hr by administration of 0.3 mg/kg intravenous bolus dose. It is filed as functional. The method, boiled down: as §1
Assay [6] relates to Oryctolagus cuniculus. Nature of the assay: Tested for inhibition of thromboxane formation in rabbit platelets at 1.0 hr by administration of 0.5 mg/kg/h perfused dose. It is filed as functional. Summed up:
as §1

In assay [7] the test system is Oryctolagus cuniculus. As to the kind of experiment: Tested for inhibition of thromboxane formation in rabbit platelets at 0.5 hr by administration of 0.3 mg/kg intravenous bolus dose. It is filed as functional. The method, boiled down:
as §1

Assay [8] deals with Oryctolagus cuniculus. Nature of the assay: Tested for inhibition of thromboxane formation in rabbit platelets at 1.0 hr by administration of 0.1 mg/kg intravenous bolus dose. It is filed as functional. The method, boiled down: as §1
Assay [9] has as its system Oryctolagus cuniculus. Nature of the assay: Tested for inhibition of thromboxane formation in rabbit platelets at 1.0 hr by administration of 0.3 mg/kg intravenous bolus dose. It is filed as functional. The method, boiled down: as §1
For assay [10], the species on record is Homo sapiens. As to the kind of experiment: Tested for inhibition of thromboxane formation in human platelets. It is filed as functional. Summed up:
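Platelets from four healthy human volunteers were isolated with a small amount of prostaglandin E1 to prevent aggregation, then treated with compound, standard or vehicle. TXB2 measured by direct RIA. IC50 is read graphically from percent inhibition vs log concentration curves.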

Assay [11] has as its system Oryctolagus cuniculus. Nature of the assay: Tested for inhibition of thromboxane formation in rabbit platelets at 0.5 hr by administration of 0.1 mg/kg intravenous bolus dose. In kind it is functional. Summed up:
as §1

Assay [12] has as its system Oryctolagus cuniculus. As to the kind of experiment: Tested for inhibition of thromboxane formation in rabbit platelets at 0.5 hr by administration of 0.5 mg/kg/h perfused dose. It is filed as functional. The method, boiled down: as §1
The subject of assay [13] is Oryctolagus cuniculus. Nature of the assay: Tested for inhibition of thromboxane formation in rabbit platelets at 2 hr by administration of 0.3 mg/kg intravenous bolus dose. In kind it is functional. The method, boiled down: as §1
The subject of assay [14] is Oryctolagus cuniculus. Nature of the assay: Tested for inhibition of thromboxane formation in rabbit platelets at 3 hr by administration of 10 mg/kg intravenous bolus dose. In kind it is functional. The method, boiled down:
as §1

The test system of assay [15] is Oryctolagus cuniculus. As to the kind of experiment: Tested for inhibition of thromboxane formation in rabbit platelets at 1.0 hr by administration of 10 mg/kg intravenous bolus dose. It is filed as functional. Summed up: as §1

Activity calls are given as the source filed them. No cut-off for these calls is given here.

Usually IC50 stands for the concentration that inhibits the measured activity by half. Lower therefore signals inhibition by little substance. As to `Cc1ccc2[nH]c(=O)n(CCCn3ccnc3)c(=O)c2c1`, the IC50 in [1] was determined as 20 nM. Also, the outcome in [2] was inactive.

The compound `CC(Cn1ccnc1)Cn1nnc2ccc(Br)cc2c1=O` (configuration not stated) had an IC50 in assay [1] of 1700 nM. In addition, the outcome in assay [2] was inactive.

For `Nc1cc(Cl)ccc1C(=O)NCCCCCn1ccnc1`, the result in assay [2] was inactive.

Consider `Nc1ccc(Cl)cc1C(=O)NCCCCCCCn1ccnc1`, for which the outcome in assay [2] was inactive.

As a reminder, the inhibition in vivo is how much of the control response was suppressed. A higher inhibition in vivo goes with a response far below the control. Take `CC(Cn1ccnc1)Cn1c(=O)[nH]c2cc(Cl)ccc2c1=O` (configuration not stated): the inhibition in vivo at 0.1 mg/kg was found to be 39.5% in assay [3], 46.2% in [4], 62.8% in assay [8] and 73.6% in assay [11]. For the same compound, the inhibition in vivo at 0.3 mg/kg in [5] is 53.1%; in [7], 88.9%; in assay [9] it was 82.8%; in [13], 60.8%. Testing at 0.5 mg/kg in assay [6] gave an inhibition in vivo of 98.1%. Also, the IC50 in assay [10] is 21.2 nM. Further, the inhibition in vivo at 0.5 mg/kg/h in assay [12] is 95.9%.

On to `O=c1c2ccccc2nnn1CCCCCn1ccnc1`, for which, in [2], the result was inactive.

For the compound `O=c1[nH]c2ccc(Br)cc2c(=O)n1CCCn1ccnc1`, the IC50 in assay [1] was found to be 100 nM. The result in assay [2] was inactive.

Take `Cc1ccc(N)c(C(=O)NCC(C)Cn2ccnc2)c1` (configuration not stated): in assay [1], the midpoint of inhibition, the IC50, lay at 1300 nM. The result in assay [2] was inactive.

`CC(Cn1ccnc1)Cn1c(=O)[nH]c2c(Cl)cccc2c1=O` (configuration not stated) came in with an IC50 in [1] of 10 nM. Also, in assay [2], the outcome was inactive.

`Nc1ccccc1C(=O)NCCCn1ccnc1`: in [2], the outcome was inactive.

For the compound `O=c1c2cc(Cl)ccc2nnn1CCCn1ccnc1`, the outcome in assay [2] was inactive.

As to `O=c1c2ccc(Cl)cc2ncn1CCCCn1ccnc1`, in assay [2], the result was inactive.

With `CC(Cn1ccnc1)Cn1nnc2ccc(Cl)cc2c1=O` (configuration not stated), the IC50 in [1] turned out to be 900 nM. The outcome in [2] was inactive.

Consider `O=C(O)c1ccc(OCCn2ccnc2)cc1` [DAZOXIBEN], for which the figures for the inhibition in vivo at 10 mg/kg in assay [14] and in assay [15] were 74.5% and 94.7%, respectively. Moreover, the inhibition in vivo at 0.3 mg/kg was determined as 22.8% in [5], 45.9% in assay [7], 30.1% in assay [9] and 13.6% in [13]. Further, the result in assay [2] was inactive. Further, the IC50 in [10] amounted to 5030 nM.

As for `O=c1c2ccccc2ncn1CCCn1ccnc1`, the outcome in assay [2] was inactive.

In [1], `CC(CNC(=O)c1cc(Br)ccc1N)Cn1ccnc1` (configuration not stated) had an IC50 of 290 nM. Further, the outcome in [2] was inactive.

In the case of `CC(Cn1ccnc1)Cn1cnc2ccc(Cl)cc2c1=O` (configuration not stated), half-maximal inhibition in assay [1] (IC50) was put at 90 nM. For the same compound, the outcome in assay [2] was inactive.

As for `O=c1[nH]c2ccc(Cl)cc2c(=O)n1CCCCCCCCCCn1ccnc1`, it took 7 nM to reach half-maximal inhibition in assay [1] (IC50). Also, in assay [2], the outcome was inactive.

Consider `Nc1ccc(Cl)cc1C(=O)NCCCCn1ccnc1`, for which the result in [2] was inactive.

Consider `Nc1c(Cl)cccc1C(=O)NCCCCCn1ccnc1`, for which, in assay [2], the result was inactive.

In assay [1], `O=c1[nH]c2ccccc2c(=O)n1CCCn1ccnc1` returned an IC50 of 600 nM. For the same compound, the outcome in [2] was inactive.

`Cc1ccc2[nH]c(=O)n(CC(C)Cn3ccnc3)c(=O)c2c1` (configuration not stated): the IC50 in assay [1] turned out to be 3 nM. Also, the result in assay [2] was inactive.

With `CC(CCn1c(=O)[nH]c2cc(Cl)ccc2c1=O)n1ccnc1` (configuration not stated), the outcome in [2] was inactive.

`O=c1[nH]c2cc(Cl)ccc2c(=O)n1CCCn1ccnc1` displayed an IC50 in assay [1] of 180 nM. In assay [2], the outcome was inactive.

With `O=c1c2cc(Cl)ccc2ncn1CCCCCn1ccnc1`, the outcome in assay [2] was inactive.

`O=c1[nH]c2ccc(Cl)cc2c(=O)n1CCCCCCCCn1ccnc1`: the result in assay [2] was inactive.

Consider `Nc1ccccc1C(=O)NCCCCn1ccnc1`, for which, in [2], the result was inactive.

As to `CC(Cn1ccnc1)Cn1c(=O)[nH]c2ccc(Cl)cc2c1=O` (configuration not stated), the result in [2] was inactive.

`Cc1ccc(N)c(C(=O)NCCCCn2ccnc2)c1` showed an IC50 in [1] of 340 nM. Further, the result in assay [2] was inactive.

As for `CC(CNC(=O)c1ccccc1N)Cn1ccnc1` (configuration not stated), the IC50 in assay [1] stood at 2500 nM. Also, the result in assay [2] was inactive.

As to `O=c1[nH]c2ccc(Cl)cc2c(=O)n1CCCn1ccnc1`, the outcome in [2] was inactive.
